Here are results for twelve compounds from article PMC5856940 (Saudi Pharmaceutical Journal : SPJ, 2018).

Data set [1] concerns HEK293T cells. As to the kind of experiment: Cytotoxicity screening of AHAMCs, trypan blue exclusion assay. In kind it is cell-based, Human. The settings on record: 25 mM, 24 h. A digest of the protocol:
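HEK293T cells were grown in DMEM with 10% FBS, 1mM pyruvate and antibiotics/antifungal at 37 °C and 5% CO2. Cells were seeded at 1 × 10^6 per well, grown 24 h, then given fresh medium. Test compound (100 mM DMSO stock, diluted in DMSO then dH2O) was added at 25 mM for 24 h. Cells were trypsinised (0.5%) and live/dead cells counted by trypan blue on a Bürker hemocytometer under bright field.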

The subject of data set [2] is HEK293T cells. As to the kind of experiment: Dose-dependent response. Format: cell-based, Human. Conditions: 24 h; for cytotoxicity at higher concentrations: 50 and 100 mM; for IC50: cell death, trypan blue, 6.25-100 mM. A digest of the protocol:
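HEK293T cells were seeded at 1 × 10^6 per well and grown 24 h. Medium was replaced with medium holding test compound at 6.25, 12.5, 25, 50 or 100 mM for 24 h. Read-out was trypan blue exclusion, with % cell death = dead/total cells × 100. IC50 was taken from a fitted concentration–effect curve. Three technical and biological repeats were done.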

The subject of data set [3] is HEK293T cells. As to the kind of experiment: Differentiation of apoptosis and necrosis by PI staining. In kind it is cell-based, Human. Conditions: for cell death compared to the other compounds: IC50, 24 and 48 h. A digest of the protocol: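 HEK293T cells (1 × 10^6 per well) were grown 24 h, then resuspended in medium with test compound at one fixed concentration for 24 or 48 h. Cells were washed three times in DPBS, trypsinised, washed again, and stained 5 min with 1 mg/mL PI in 2× SSC. Nuclei were imaged by confocal microscopy (ex 535, em 617 nm) and scored as apoptotic or necrotic. About 100 cells were counted per sample, with three technical and biological repeats.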

Data set [4] deals with HEK293T cells. As to the kind of experiment: Externalized phosphatidylserine, Annexin-V staining. Format: cell-based, Human. The method in brief: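 HEK293T cells were exposed to test compound for 24 or 48 h, trypsinised, washed three times in DPBS and resuspended in annexin-binding buffer. Alexa Fluor 350 Annexin-V conjugate was added for 15 min at 37 °C, and cells were washed in binding buffer. Imaging was by confocal microscopy (ex 346, em 442 nm). About 100 cells were analysed per sample, with three technical and biological repeats.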

Data set [5] deals with 1321N1 cells. Put plainly: Cytotoxicity in glioma cells, trypan blue assay. Format: cell-based, Human. The settings on record: 1321N1, 100 µM, 24 h. The method in brief:
(§1)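 U-87 MG cells were grown in MEM with L-glutamine, and 1321N1 cells in DMEM with L-glutamine plus 2 mM sodium pyruvate. Both media had 10% FBS, penicillin/streptomycin and amphotericin B, at 37 °C and 5% CO2. Cells were seeded at 1 × 10^5 per well, grown 48 h, then exposed 24 h to 100 µM test compound, 0.1% DMSO or 100 µM temozolomide. Cells were trypsinised and scored by trypan blue. Biological and technical repeats were run.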

For data set [6], the system named is U-87 MG cells. Put plainly: Cytotoxicity in glioma cells, trypan blue assay. In kind it is cell-based, Human. The settings on record: 100 µM, 24 h. The method in brief: as §1
Data set [7] has as its system Syrian Hamster Embryo (SHE) cells. The settings on record: 60 µM ref Hahnel et al., 1999; cited from earlier work.

“2-(2-(2,4-dioxopentan-3-ylidene)hydrazinyl)phenylarsonic acid [Compound 12]” gave a cytotoxicity in data set [1] of at most 30%.

“2-(2-(2-hydroxy-4-nitrophenyl)hydrazono)-2H-indene-1,3-dione [Compound 2]” came in with a cytotoxicity in data set [1] of at most 30%.

In turn, “4-hydroxy-5-(2-(2,4,6-trioxo-tetrahydro-pyrimidin-5(6H) ylidene)hydrazinyl)benzene-1,3-disulfonic acid [Compound 6]” gave a cytotoxicity in data set [1] of 36%. In data set [2], the “cytotoxicity at higher concentrations” value is recorded as “did not elicit significant cytotoxicity” and the IC50 (commonly the midpoint of a concentration-inhibition curve) is 77.08 ± 0.5 mM. Also, the “cell death compared to the other compounds” value in data set [3] is given as “less cell death”.

In data set [1], “5-(2-(2,4-dioxopentan-3-ylidene)hydrazinyl)-2,3-dihydrophthalazine-1,4-dione [Compound 13]” had a cytotoxicity of at most 30%.

The compound “5-(2-(2-hydroxy-4-nitrophenyl)hydrazono)pyrimidine-2,4,6(1H,3H,5H)-trione [Compound 7]” yielded a cytotoxicity in data set [1] of at most 30%.

In data set [1], “5-(2-(2-hydroxyphenyl) hydrazono)pyrimidine-2,4,6(1H,3H,5H)-trione [Compound 5]” came in with a cytotoxicity of 46%. In addition, in data set [2], the cell death is on record as about 80% and the IC50 was 50.9 ± 2.5 mM. In data set [3] (IC50 of compound, 24 h), the apoptosis result was “about 40%” and the necrosis result is on record as “about 20%”. Besides, in data set [3] (IC50 of compound, 48 h), the apoptosis entry is recorded as “≈ 60%”, the cell death is reported as about 80% and the necrosis result is recorded as “about 20%”. The “apoptotic effect (Annexin-V)” value in data set [4] (24 h and 48 h) is “more apoptotic effect compared to the other compounds”. Besides, in data set [5], the “higher inhibitory effect compared to temozolomide” value is given as 10% and the mortality – broadly, the percentage killed – stood at 20%. Besides, in data set [6], the “lower inhibitory effect compared to temozolomide” value was 10% and the mortality is 10%.

As for “5-(2-(4,4-dimethyl-2,6-dioxocyclohexylidene)hydrazinyl)-4-hydroxybenzene-1,3-disulfonic acid [Compound 9]”, the cytotoxicity in data set [1] is reported as 42%. Also, the “cytotoxicity at higher concentrations” value in data set [2] is “did not elicit significant cytotoxicity”. Also, the “cell death compared to the other compounds” value in data set [3] is on record as “less cell death”.

In turn, “5-chloro-2-hydroxy-3-(2-(2,4,6-trioxo-tetrahydropyrimidin-5(6H)-ylidene)hydrazinyl)benzenesulfonic acid [Compound 4]” gave a cytotoxicity in data set [1] of at most 30%.

With “5-chloro-3-(2-(4,4-dimethyl-2,6-dioxocyclohexylidene)hydrazinyl)-2-hydroxybenzenesulfonic acid [Compound 8]”, the cytotoxicity in data set [1] is listed as 45%. Besides, in data set [2], the cell death is listed as about 80% and the IC50 is 75.5 ± 2.3 mM. The “apoptosis/necrosis response compared with compound 5” value in data set [3] (IC50, 48 h) is listed as “lower response”. For the same compound, the “level of apoptosis (Annexin-V)” value in data set [4] (48 h) was “lower level of apoptosis”.

Regarding `C[C@@H]1Cc2c(Cl)cc(C(=O)N[C@@H](Cc3ccccc3)C(=O)O)c(O)c2C(=O)O1` [Ochratoxin A], in data set [7], the “intracellular calcium increase compared to untreated cells” value was 45%.

In turn, “(E)-3-(2-(1-ethoxy-1,3-dioxobutan-2-ylidene)hydrazinyl)-2-hydroxy-5-nitrobenzenesulfonic acid [Compound 1]” came in with a cytotoxicity in data set [1] of at most 30%.

In data set [1], “(Z)-5-chloro-2-hydroxy-3-(2-(4,4,4-trifluoro-1,3-dioxo-1-(thiophen-2-yl)butan-2-ylidene)hydrazinyl)benzenesulfonic acid [Compound 3]” displayed a cytotoxicity of at most 30%.
